Reference: ChEMBL document CHEMBL1156410, “Design and synthesis of a combinatorial chemistry library of 7-acyl, 10-acyl, and 7,10-diacyl analogues of paclitaxel (taxol) using solid phase synthesis” (J Nat Prod, 2002)
Values after ≈ are worked out from the molar mass of the structure shown.

Tests used:
A2780 = assay: Cytotoxicity against human A2780 cells; format: functional, cell-based
[1] = Octanol-water partition coefficient, log P in 0.1 N aqueous HCl; format: physicochemical
Outline: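 Compound partitioned between 1-octanol and 0.1 N aqueous HCl with vigorous shaking for 1 h.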

[2] = Induction of tubulin polymerization by DAPI fluorescence method; details: read-out: I50
Outline: (§1)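 Microplate assay in PMEG buffer (100 mM PIPES, 1 mM MgSO₄, 2 mM EGTA, 0.1 mM GTP, pH 6.9) containing ligand; DAPI final 10 µM, tubulin final 5 µM. Fluorescence followed at 37 °C, excitation 360/40 nm, emission 460/40 nm. Change in fluorescence normalized to the curve of 10 µM paclitaxel standard. Samples in duplicate, triplicate or quadruplicate; concentrations over 2 orders of magnitude tested.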

[3] = Induction of tubulin polymerization at 0.1 uM by DAPI fluorescence method relative to control; outline: as §1
[4] = Induction of tubulin polymerization at 1 uM by DAPI fluorescence method relative to control; outline: as §1
[5] = Induction of tubulin polymerization at 10 uM by DAPI fluorescence method relative to control; outline: as §1

| Structure (SMILES) | IC50 (A2780) [µg/mL] | logP [1] | IC50 [2] [nM] | Activity [3] [%] | Activity [4] [%] | Activity [5] [%] |
| --- | --- | --- | --- | --- | --- | --- |
| CC(=O)O[C@@]12CO[C@@H]1C[C@H](OC(=O)CN1CCN(c3ccccn3)CC1)[C@@]1(C)C(=O)[C@H](O)C3=C(C)[C@@H](OC(=O)[C@H](O)[C@@H](NC(=O)c4ccccc4)c4ccccc4)C[C@@](O)([C@@H](OC(=O)c4ccccc4)[C@H]21)C3(C)C | 0.014 (≈ 0.0138 µM) | 0.155 | 1650 | – | – | – |
| CC(=O)O[C@H]1C(=O)[C@@]2(C)[C@H]([C@H](OC(=O)c3ccccc3)[C@]3(O)C[C@H](OC(=O)[C@H](O)[C@@H](NC(=O)c4ccccc4)c4ccccc4)C(C)=C1C3(C)C)[C@]1(OC(C)=O)CO[C@@H]1C[C@@H]2O [PACLITAXEL] | 0.136 (≈ 0.159 µM) | 0.017 | 550 | 2.3 | 66 | 100 |
| CC(=O)O[C@@]12CO[C@@H]1C[C@H](OC(=O)CN1CCC(N3CCCC3)CC1)[C@@]1(C)C(=O)[C@H](O)C3=C(C)[C@@H](OC(=O)[C@H](O)[C@@H](NC(=O)c4ccccc4)c4ccccc4)C[C@@](O)([C@@H](OC(=O)c4ccccc4)[C@H]21)C3(C)C | 0.96 (≈ 0.954 µM) | – | 850 | – | – | – |
| CC(=O)O[C@@]12CO[C@@H]1C[C@H](OC(=O)CN1CCN(Cc3ccc4c(c3)OCO4)CC1)[C@@]1(C)C(=O)[C@H](O)C3=C(C)[C@@H](OC(=O)[C@H](O)[C@@H](NC(=O)c4ccccc4)c4ccccc4)C[C@@](O)([C@@H](OC(=O)c4ccccc4)[C@H]21)C3(C)C | 0.02 (≈ 0.0187 µM) | – | 7800 | – | – | – |
